Measurements published in ChEMBL document CHEMBL1129558, “2(S)-((3,5-bis(trifluoromethyl)benzyl)-oxy)-3(S)-phenyl-4- ((3-oxo-1,2,4-triazol-5-yl)methyl)morpholine (1): a potent, orally active, morpholine-based human neurokinin-1 receptor antagonist” (J Med Chem, 1996).

What was measured:
[1] = biological target: Substance-P receptor (Homo sapiens, UniProt P25103); experiment: Displacement of [125I]-labeled SP from human Tachykinin receptor 1 expressed in CHO cells; format: cell-based
Method in brief: (§1)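 Human receptor expressed in CHO cells; values are given as mean with SD from 3 determinations unless otherwise stated.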

[2] = Physicochemical property was determined; format: ADME
[3] = test system: Cavia porcellus; experiment: SP-induced dermal inflammation assay in guinea pig after peroral administration followed by SP challenge id after 1 hr; format: functional; conditions: oral, read-out: ID50 (the source's name)
Method in brief: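 Guinea pigs received antagonist orally, then an intradermal substance P challenge 1 h later. Read-out was SP-induced plasma extravasation in skin. Dose–response data used 5–12 animals per data point.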

[4] = Inhibition of [3H]diltiazem binding to L-type [Ca2+] channel in rabbit skeletal muscle; format: tissue-based, Oryctolagus cuniculus, Muscle tissue
[5] = biological target: T1, Neuromedin-K receptor (Homo sapiens, UniProt P29371); experiment: Displacement of [125I]-labeled SP from the human Tachykinin receptor 3 expressed in CHO cells; format: cell-based; method in brief: as §1
T1 sequence (P29371 whole entry): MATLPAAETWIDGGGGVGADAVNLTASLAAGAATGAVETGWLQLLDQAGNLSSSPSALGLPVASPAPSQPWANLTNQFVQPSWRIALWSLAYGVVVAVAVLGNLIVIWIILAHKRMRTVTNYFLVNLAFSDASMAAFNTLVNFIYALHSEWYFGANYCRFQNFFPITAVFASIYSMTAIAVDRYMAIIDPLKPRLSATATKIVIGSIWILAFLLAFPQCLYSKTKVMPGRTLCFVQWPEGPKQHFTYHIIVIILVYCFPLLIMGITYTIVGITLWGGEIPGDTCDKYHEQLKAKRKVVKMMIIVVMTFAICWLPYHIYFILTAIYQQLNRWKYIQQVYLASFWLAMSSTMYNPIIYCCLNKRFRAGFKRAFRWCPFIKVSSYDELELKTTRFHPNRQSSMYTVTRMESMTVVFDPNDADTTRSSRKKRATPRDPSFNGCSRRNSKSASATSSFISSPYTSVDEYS

[6] = biological target: T2, Substance-K receptor (Homo sapiens, UniProt P21452); experiment: Displacement of [125I]-labeled SP from the human Tachykinin receptor 2 expressed in CHO cells; format: cell-based; method in brief: as §1
T2 sequence (P21452 whole entry): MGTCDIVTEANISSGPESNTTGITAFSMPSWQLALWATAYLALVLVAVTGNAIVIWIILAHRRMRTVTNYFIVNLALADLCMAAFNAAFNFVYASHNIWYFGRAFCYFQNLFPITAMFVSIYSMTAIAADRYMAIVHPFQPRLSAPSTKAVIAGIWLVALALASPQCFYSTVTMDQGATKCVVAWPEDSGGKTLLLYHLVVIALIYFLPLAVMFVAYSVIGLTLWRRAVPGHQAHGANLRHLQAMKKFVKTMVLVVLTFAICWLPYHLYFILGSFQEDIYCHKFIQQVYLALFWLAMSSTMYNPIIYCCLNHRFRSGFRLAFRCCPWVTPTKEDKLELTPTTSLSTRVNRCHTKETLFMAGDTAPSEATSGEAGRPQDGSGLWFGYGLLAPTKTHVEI

[7] = Physicochemical property pKa of benzyl amine was determined
[8] = Physicochemical property pKa of piperdine amine was determined

Substance-P receptor, sequence (P25103 whole entry): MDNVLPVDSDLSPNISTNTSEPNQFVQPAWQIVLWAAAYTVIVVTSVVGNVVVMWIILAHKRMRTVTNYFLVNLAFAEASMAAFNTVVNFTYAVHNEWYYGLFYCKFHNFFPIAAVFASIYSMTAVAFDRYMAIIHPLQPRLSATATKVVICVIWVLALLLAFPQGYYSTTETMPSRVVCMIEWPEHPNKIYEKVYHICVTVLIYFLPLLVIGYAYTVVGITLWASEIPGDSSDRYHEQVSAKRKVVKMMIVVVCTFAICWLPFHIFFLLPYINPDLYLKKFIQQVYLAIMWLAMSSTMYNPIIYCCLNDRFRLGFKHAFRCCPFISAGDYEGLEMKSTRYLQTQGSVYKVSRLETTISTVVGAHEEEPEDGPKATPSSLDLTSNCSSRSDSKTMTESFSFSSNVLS

Row | Compound | IC50 [1] | other results
1 | FC(F)(F)c1cc(CO[C@H]2OCCN[C@@H]2c2ccccc2)cc(C(F)(F)F)c1 (stereo in doubt; 20) | 21 nM | 
2 | COC(=O)CN1CCO[C@H](OCc2cc(C(F)(F)F)cc(C(F)(F)F)c2)[C@@H]1c1ccccc1 | 1.6 nM | 
3 | O=C(O)CN1CCO[C@H](OCc2cc(C(F)(F)F)cc(C(F)(F)F)c2)[C@@H]1c1ccccc1 | 66 nM | 
4 | FC(F)(F)c1cc(CO[C@H]2OCCN[C@@H]2c2ccccc2)cc(C(F)(F)F)c1 (stereo in doubt; 13) | 287 nM | 
5 | FC(F)(F)c1cc(CO[C@H]2OCCN(Cn3cncn3)[C@H]2c2ccccc2)cc(C(F)(F)F)c1 | 0.13 nM | 
6 | FC(F)(F)c1cc(CO[C@@H]2OCCN[C@@H]2c2ccccc2)cc(C(F)(F)F)c1 (stereo in doubt; 21) | 116 nM | 
7 | FC(F)(F)c1cc(CO[C@@H]2OCCN[C@@H]2c2ccccc2)cc(C(F)(F)F)c1 (stereo in doubt; 14) | 59 nM | 
8 | FC(F)(F)c1cc(CO[C@@H]2OCCN[C@H]2c2ccccc2)cc(C(F)(F)F)c1 (stereo in doubt; 22) | 19 nM | 
9 | FC(F)(F)c1cc(CO[C@@H]2OCCN[C@H]2c2ccccc2)cc(C(F)(F)F)c1 (stereo in doubt; 12) | 376 nM | 
10 | O=c1[nH]nc(CN2CCO[C@H](OCc3cc(C(F)(F)F)cc(C(F)(F)F)c3)[C@@H]2c2ccccc2)[nH]1 | 0.09 nM | pKa [2]: < 3; ED50 [3]: 0.009 mg/kg; IC50 [4]: 11000 nM; IC50 [5]: 150 nM; IC50 [6]: 7000 nM
11 | NC(=O)CN1CCO[C@H](OCc2cc(C(F)(F)F)cc(C(F)(F)F)c2)[C@@H]1c1ccccc1 | 1.1 nM | 
12 | COc1ccccc1CN[C@H]1CCCN[C@H]1c1ccccc1 [CP-99994] |  | pKa [7]: 4; pKa [8]: 8.7; ED50 [3]: 1.6 mg/kg; IC50 [4]: 4000 nM
